In the library only some 2% were active in any assay of this set; here they are far more common.
TDP2 absorb – TDP2 (human) inhibition, absorbance primary screen. recombinant TDP2, T5PNP hydrolysis, p-nitrophenol absorbance 415 nm. inhibition, % at 12.8 µM. 370,000 compounds, 0.34% hits. AID 720702;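 active = inhibition above the mean of all tested compounds plus 3 SD, set per campaign, cut at about 25% in these data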;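 also: 0% = DMSO with enzyme and 100% = buffer with substrate but no TDP2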
Target sequence (O95551 whole entry, looked up): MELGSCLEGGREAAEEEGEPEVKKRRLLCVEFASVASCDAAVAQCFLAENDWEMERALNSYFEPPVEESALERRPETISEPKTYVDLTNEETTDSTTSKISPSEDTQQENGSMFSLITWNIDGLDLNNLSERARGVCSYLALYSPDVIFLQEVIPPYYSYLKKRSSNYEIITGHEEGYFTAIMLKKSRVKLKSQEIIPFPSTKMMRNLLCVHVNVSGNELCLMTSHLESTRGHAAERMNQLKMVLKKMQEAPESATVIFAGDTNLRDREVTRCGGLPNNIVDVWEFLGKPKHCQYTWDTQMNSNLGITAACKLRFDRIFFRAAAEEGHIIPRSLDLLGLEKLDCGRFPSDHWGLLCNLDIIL
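Assay system: Recombinant human TDP2 | Quantity: 120 nM TDP2 per well | Incubation: 2 h at 37 °C | Signal: Epi absorbance | Evaluation: Percent inhibition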
ABHD4 inh – inhibitors of mouse ABHD4; purified mABHD4, FP-Rh probe fluorescence polarization; inhibition, % at 8.92 µM; 370,000 compounds, 0.54% hits; AID 720543;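 active = inhibition exceeding the mean over every tested compound plus 3 SD, cut at about 30% in these data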;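 also: 0% = plate median of compound wells and 100% = S159A mutant with DMSO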
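Assay system: Wild-type mouse ABHD4 protein | Medium: HEPES pH 7.0 buffer, 150 mM NaCl, 0.01% Pluronic F-127 | Incubation: Enzyme–compound pre-incubation 45 min, then probe 60 min, both 25 °C | Technique: Fluorescence polarization with parallel and perpendicular emission, 525/598 nm | Evaluation: % inhibition of FP-Rh probe binding versus controls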
SIAE inh – blocks human sialic acid acetylesterase; inhibition, % at 9.66 µM; 370,000 compounds, 0.69% hits; SIAE FP-Rh probe binding, fluorescence polarization; AID 1053197;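 active = inhibition above a cutoff: mean of compounds within the control limits plus 3 SD of those, cut at about 17% in these data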;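 also: 0% = plate median of compound wells and 100% = probe without SIAE protein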
HTRA1 inhibitor – blocks human HTRA1 serine peptidase. recombinant HTRA1, FP-rhodamine activity-based probe, fluorescence polarization. inhibition, % at 5.96 µM. AID 504803. Q92743. 340,000 compounds, 0.5% hits; in the data active = inhibition above about 36%;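 also: 0% = enzyme with DMSO and 100% = wells lacking enzyme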
PAD4 inh – PAD4 (human) enzyme inhibition. 330,000 compounds, 0.41% hits. AID 485272. inhibition, % at 6.36 µM. recombinant PAD4, RCA probe fluorescence polarization. Q9UM07;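 active = percent inhibition above a cutoff equal to the mean of all tested compounds plus 3 SD, cut at about 15% in these data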;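 also: 0% = PAD4 with RCA probe and DMSO and 100% = probe without PAD4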
TCR CD3 inh – inhibitors of human TCR-CD3 interaction | TAMRA-labeled TCR probe fluorescence, biochemical | inhibition, % at 9.4 µM | 360,000 compounds, 0.37% hits | AID 651800;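 also: recombinant mutant TCR 2C K166C tagged with TAMRA read by polarization; 0% = receptor in buffer alone and 100% = receptor with positive control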
BSA probe FL – interferes with TAMRA-BSA probe, flagging TCR-CD3 hits | shares compounds with TCR CD3 inh | TAMRA-labeled BSA probe fluorescence counterscreen | inhibition, % at 9.4 µM | 1,200 compounds, 10% hits | AID 652035; in the data active = inhibition above about 23%;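 also: 0% = buffer low control and 100% = reference high control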
TCR-CD3 conf – TCR-CD3 interaction inhibition, confirmation; TAMRA-labeled TCR probe fluorescence binding assay; 1,200 compounds, 48% hits; AID 652036; inhibition, % at 9.4 µM; shares compounds with TCR CD3 inh
Active calls of the source: *; · = no result given. Rule as the data show it, unless noted: active = inhibition above about 19%; inactive = the rest.

SMILES	TDP2 absorb	ABHD4 inh	SIAE inh	HTRA1 inhibitor	PAD4 inh	TCR CD3 inh	BSA probe FL	TCR-CD3 conf
CCNC(=O)CCc1nc(-c2ccc(C(C)C)cc2)no1	7	-8	2	·	·	·	·	·
Cc1ccc(O)c(/C=N/NC(=O)c2[nH]ncc2Br)c1	-1	-1	1	2	-3	13	·	·
COC(=O)N/N=C1\CCCc2c(C)cc(C)cc21	9	-5	10	-2	5	3	·	·
CNC(=S)NNC(=O)c1oc2nc(-c3ccccc3)cc(C)c2c1N	4	12	-2	23	-2	29*	-1	18
CN1CCN(c2ccc(S(=O)(=O)N3CCCCC3)cn2)CC1	0	-8	4	4	3	-7	·	·
CCC1CCCCN1c1nc(-c2ccncc2)nc2ccccc12 (centres undefined)	-8	-15	-8	-26	-4	44*	1	-3
CC(C)(C)n1nnnc1C1c2ccccc2C(=O)N1CCc1c[nH]c2ccccc12 (centres undefined)	-9	-5	4	·	·	-9	·	·
COc1ccc(NC(=O)CSCC(=O)Nc2sccc2C#N)cc1	10	23	6	11	13	21*	9	5
O=C(NCc1ccccn1)C(C(=O)c1cccc([N+](=O)[O-])c1)n1cc(Cl)ccc1=O (centres undefined)	5	3	4	-5	-2	-1	·	·
S=c1[nH]nc(-c2n[nH]c3c2CCC3)n1/N=C/C=C/c1ccco1	-7	14	1	·	5	27*	9	11
Cc1ccc(NC(=O)NNC(=O)c2cc3ccccc3cc2O)cc1	-9	-4	2	18	-2	32*	-2	21*
Cc1ccc(S(=O)(=O)Nc2ccc(O)c(Sc3ncn[nH]3)c2)cc1	-1	6	0	8	-5	9	·	·
CN(C)c1cccc(NC(=O)c2cccc3ccccc23)c1	10	2	-2	0	-3	4	·	·
O=C(N/N=C/c1sc(=O)[nH]c1-[n+]1ccc2ccccc2c1)c1ccccc1[O-]	11	16	11	35	6	33*	-9	24*
CCOC(=O)Cn1c(=NC(=O)c2cc(-c3cccs3)nc3ccccc23)sc2cc(S(N)(=O)=O)ccc21	3	-27	-18	-53	-10	38*	4	21*
CC(=O)c1ccc2c(c1)N(Cc1ccccc1)C(=O)C(C)S2 (centres undefined)	0	2	0	·	·	-1	·	·
O=C(NNC(=O)C1CCN(S(=O)(=O)c2ccccc2C(F)(F)F)CC1)c1ccccc1O	6	6	9	11	-2	31*	-7	23*
Cc1ccc(C(=O)Nc2nnc(CC(=O)N/N=C/c3ccncc3)s2)cc1	-5	-12	-12	-24	4	11	·	·
O=C(Nc1nnc([C@H]2C[C@H](O)[C@@H](CO)O2)s1)c1cccc(Oc2ccccc2)c1	0	4	3	·	·	21*	-1	5
Cc1cc(NC(=O)CCc2c[nH]c3ccccc23)ccc1Oc1cccnc1	3	-3	6	·	·	-1	·	·
Cc1cc(N(CCO)CCO)ccc1N=Nc1cc(F)ccc1F	-2	16	6	31	-3	11	·	·
COc1cc(OC)cc(C(=O)NNC(=O)c2cc3ccccc3cc2O)c1	-1	-8	10	9	·	26*	-11	19
COc1ccc(NS(=O)(=O)c2cccc(C(=O)NNC(=O)c3cc(C)oc3C)c2)cc1	-14	1	-1	-1	-8	3	·	·
O=C(Cc1ccccc1)N/N=C/c1cc(Br)cc(Cl)c1O	-5	5	14	18	-14	30*	-14	18
CC1CCN(C(=O)c2ccc(NS(=O)(=O)c3cccs3)cc2)CC1	-4	1	-8	0	-5	5	·	·
CCOC(=O)CNC(=O)N(C)[C@H]1C[C@H]2c3[nH]c4ccccc4c3CCN2C(=O)[C@H]1[C@H](C)O	8	4	5	·	·	2	·	·
Cc1ccc(C(=O)N/N=c2\oc3ccccc3cc2C(N)=O)cc1	-13	3	-8	-4	0	0	·	·

Bioassay records as filed in PubChem.
